Data set [1] is described as follows: AUC (0 to t) in Sprague-Dawley rat at 10 mg/kg, po administered via gavage by LC-MS/MS analysis. It is filed as ADME, organism-based. The note with it: in vivo. The essentials:
(§1)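 Serial jugular blood samples taken at designated times and spun to plasma at 4 ℃. Plasma mixed with acetonitrile holding internal standard, then LC-MS/MS. Parameters from noncompartmental fitting.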

The target in data set [2] is Dual specificity mitogen-activated protein kinase kinase 6 (Homo sapiens) (UniProt P52564). Put plainly: Inhibition of recombinant human MKK6 (4 to end residues) at 10 uM using unactive SAPK2a as substrate measured after 40 mins in presence of [gamma33P]ATP by scintillation counting method.
Data set [3] is described as follows: AUC (0 to infinity) in Sprague-Dawley rat at 10 mg/kg, po administered via gavage by LC-MS/MS analysis. It is filed as ADME, organism-based. The arrangement: dose 10 mg/kg, route oral, time infinity. The conditions noted are these: in vivo. The essentials:
as §1

The target of data set [4] is SRSF protein kinase 1 (Homo sapiens) (UniProt Q96SB4). In words: Inhibition of human SRPK1 (2 to end residues) using RSRSRSRSRSRSRSR as substrate measured after 40 mins in presence of [gamma33P]ATP by scintillation counting method. The gist of the method:
(§2)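 Kinase panel of 422 kinases screened by Eurofins KinaseProfiler at a single test-compound concentration of 10 µM.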

The target of data set [5] is CDK3/Cyclin E (Homo sapiens) (UniProt P24864+Q00526). Put plainly: Inhibition of recombinant full-length human CDK3/cyclinE at 10 uM using histone H1 as substrate measured after 40 mins in presence of [gamma33P]ATP by scintillation counting method. In kind it is protein-complex assay.
Sequence of CDK3/Cyclin E (Homo sapiens) (P24864 whole entry, looked up): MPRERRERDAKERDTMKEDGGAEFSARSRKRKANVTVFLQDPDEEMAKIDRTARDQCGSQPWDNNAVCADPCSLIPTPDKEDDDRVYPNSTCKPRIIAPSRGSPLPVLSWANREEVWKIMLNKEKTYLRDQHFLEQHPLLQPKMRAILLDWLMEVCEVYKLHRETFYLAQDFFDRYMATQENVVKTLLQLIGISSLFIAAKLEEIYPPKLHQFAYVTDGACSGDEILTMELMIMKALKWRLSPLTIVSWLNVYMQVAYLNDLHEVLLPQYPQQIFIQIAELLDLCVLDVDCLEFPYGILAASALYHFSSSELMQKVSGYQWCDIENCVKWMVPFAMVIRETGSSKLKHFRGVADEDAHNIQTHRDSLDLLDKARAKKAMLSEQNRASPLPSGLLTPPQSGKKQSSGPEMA
Sequence of CDK3/Cyclin E (Homo sapiens) (Q00526 whole entry, looked up): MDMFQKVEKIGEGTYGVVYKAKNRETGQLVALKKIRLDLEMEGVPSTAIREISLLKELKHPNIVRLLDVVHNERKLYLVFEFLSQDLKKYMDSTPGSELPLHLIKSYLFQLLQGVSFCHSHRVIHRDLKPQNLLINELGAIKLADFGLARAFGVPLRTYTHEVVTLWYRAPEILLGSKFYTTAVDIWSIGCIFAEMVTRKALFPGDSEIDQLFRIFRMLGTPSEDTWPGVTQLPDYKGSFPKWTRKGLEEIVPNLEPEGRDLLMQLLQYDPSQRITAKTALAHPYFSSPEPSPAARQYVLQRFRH
Data set [6] addresses Calcium/calmodulin-dependent protein kinase type 1 (Homo sapiens) (UniProt Q14012). In words: Inhibition of recombinant human CaMK1 (2 to end residues) at 10 uM using calmodulin as substrate measured after 40 mins in presence of [gamma33P]ATP by scintillation counting method.
In data set [7] the test system is Serine/threonine-protein kinase D1 (Homo sapiens), Q15139 [UNDEFINED MUTATION]. In words: Inhibition of recombinant full-length human PKCmu R135A mutant at 10 uM using KKLNRTLSVA as substrate measured after 40 mins in presence of [gamma33P]ATP by scintillation counting method.
The target in data set [8] is CDK7/Cyclin H/MNAT1 (Homo sapiens) (UniProt P51946+P50613+P51948). In words: Inhibition of recombinant full length human CDK7/cyclin H/MAT1 at 10 uM using peptide substrate measured after 40 mins in presence of [gamma33P]ATP by scintillation counting method. In kind it is protein-complex assay.
The target of data set [9] is Macrophage colony-stimulating factor 1 receptor (Homo sapiens) (UniProt P07333). Put plainly: Inhibition of recombinant human FMS (538 to end residues) at 10 uM using KKKSPGEYVNIEFG as substrate measured after 40 mins in presence of [gamma33P]ATP by scintillation counting method.
Sequence of Macrophage colony-stimulating factor 1 receptor (Homo sapiens) (P07333 whole entry): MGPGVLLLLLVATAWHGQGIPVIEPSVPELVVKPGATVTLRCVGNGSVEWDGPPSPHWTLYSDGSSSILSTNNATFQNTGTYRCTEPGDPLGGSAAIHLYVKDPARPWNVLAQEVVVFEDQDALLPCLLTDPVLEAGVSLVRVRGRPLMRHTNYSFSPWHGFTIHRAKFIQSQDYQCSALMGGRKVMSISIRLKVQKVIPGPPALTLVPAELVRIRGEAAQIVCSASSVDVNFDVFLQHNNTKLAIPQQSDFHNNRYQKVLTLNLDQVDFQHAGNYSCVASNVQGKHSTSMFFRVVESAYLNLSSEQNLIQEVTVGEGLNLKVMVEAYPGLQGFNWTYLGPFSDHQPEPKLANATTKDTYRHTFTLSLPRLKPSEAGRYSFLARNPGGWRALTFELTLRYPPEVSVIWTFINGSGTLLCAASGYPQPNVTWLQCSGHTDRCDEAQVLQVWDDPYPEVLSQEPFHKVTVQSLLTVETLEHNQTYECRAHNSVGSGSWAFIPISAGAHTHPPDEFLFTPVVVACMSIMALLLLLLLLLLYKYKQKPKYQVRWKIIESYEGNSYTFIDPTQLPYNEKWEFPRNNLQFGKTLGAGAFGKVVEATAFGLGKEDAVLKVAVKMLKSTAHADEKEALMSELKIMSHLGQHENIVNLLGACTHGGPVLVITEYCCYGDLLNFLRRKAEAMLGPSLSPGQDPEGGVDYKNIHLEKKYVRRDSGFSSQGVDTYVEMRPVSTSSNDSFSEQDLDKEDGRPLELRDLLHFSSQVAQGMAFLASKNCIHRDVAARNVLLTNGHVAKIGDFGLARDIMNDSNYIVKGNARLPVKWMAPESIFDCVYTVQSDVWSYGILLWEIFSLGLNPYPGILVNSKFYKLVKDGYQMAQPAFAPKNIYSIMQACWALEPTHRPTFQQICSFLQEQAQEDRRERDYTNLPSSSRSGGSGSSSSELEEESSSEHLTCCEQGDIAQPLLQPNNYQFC
The species entered for a further data set is Homo sapiens. Put plainly: Inhibition of recombinant human EphB2 A848S/ K918E mutant (560 to end residues) at 10 uM using KTFCGTPEYLAPEVRREPRILSEEEQEMFRDFDYIADWC as substrate measured after 40 mins in presence of [gamma33P]ATP by scintillation counting method.
The target of data set [10] is Tau-tubulin kinase 2 (Homo sapiens) (UniProt Q6IQ55). In words: Inhibition of human TTBK2 (1 to 331 residues) using Casein as substrate measured after 40 mins in presence of [gamma33P]ATP by scintillation counting method.
Data set [11] concerns the target Serine/threonine-protein kinase Nek3 (Homo sapiens) (UniProt P51956). Put plainly: Inhibition of recombinant full-length human NEK3 at 10 uM using myelin basic protein as substrate measured after 40 mins in presence of [gamma33P]ATP by scintillation counting method.
Data set [12] deals with Protein kinase C eta type (Homo sapiens), P24723 [UNDEFINED MUTATION]. In words: Inhibition of recombinant human PKCeta V108L/G109R/L392Q mutant (2 to end residues) at 10 uM using ERMRPRKRQGSVRRRV as substrate measured after 40 mins in presence of [gamma33P]ATP by scintillation counting method.
Sequence of Protein kinase C eta type (Homo sapiens), P24723 [UNDEFINED MUTATION] (P24723 whole entry, looked up, stated change not applied): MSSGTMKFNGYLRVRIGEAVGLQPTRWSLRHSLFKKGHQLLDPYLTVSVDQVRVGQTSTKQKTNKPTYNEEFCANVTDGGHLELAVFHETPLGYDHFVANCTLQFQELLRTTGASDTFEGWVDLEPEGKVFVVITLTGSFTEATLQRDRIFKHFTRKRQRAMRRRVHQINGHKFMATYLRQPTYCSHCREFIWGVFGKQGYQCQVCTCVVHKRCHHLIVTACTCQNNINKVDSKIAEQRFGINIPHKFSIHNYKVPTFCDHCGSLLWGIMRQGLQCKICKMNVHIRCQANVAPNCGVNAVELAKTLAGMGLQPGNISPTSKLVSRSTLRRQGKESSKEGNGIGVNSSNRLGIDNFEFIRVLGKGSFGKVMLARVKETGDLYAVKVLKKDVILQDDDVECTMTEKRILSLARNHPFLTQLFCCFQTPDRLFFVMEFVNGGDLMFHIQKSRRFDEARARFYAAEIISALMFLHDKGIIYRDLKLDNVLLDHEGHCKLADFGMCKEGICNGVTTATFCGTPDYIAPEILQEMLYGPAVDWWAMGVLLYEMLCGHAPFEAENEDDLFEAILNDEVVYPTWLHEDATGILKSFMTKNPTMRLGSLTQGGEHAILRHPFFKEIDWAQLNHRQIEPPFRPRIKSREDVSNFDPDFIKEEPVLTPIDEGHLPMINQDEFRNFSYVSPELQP
The target in data set [13] is Mitogen-activated protein kinase kinase kinase 20 (Homo sapiens) (UniProt Q9NYL2). In words: Inhibition of recombinant full-length human ZAK at 10 uM using MBP as substrate measured after 40 mins in presence of [gamma33P]ATP by scintillation counting method.
Data set [14] addresses Dual specificity protein kinase CLK4 (Homo sapiens) (UniProt Q9HAZ1). In words: Inhibition of recombinant human CLK4 (128 to end residues) at 10 uM using YRRAAVPPSPSLSRHSSPHQS(p)EDEEE as substrate measured after 40 mins in presence of [gamma33P]ATP by scintillation counting method.
For data set [15], the system named is Tyrosine-protein kinase ABL1 (Homo sapiens), P00519 [H396P]. In words: Inhibition of recombinant human ABL H396P mutant (27 to end residues) at 10 uM using EAIYAAPFAKKK as substrate measured after 40 mins in presence of [gamma33P]ATP by scintillation counting method.
Data set [16] deals with TGF-beta receptor type-1 (Homo sapiens), P36897 [T204D]. In words: Inhibition of human TGFBR1 T204D mutant (200 to end residues) using casein as substrate measured after 40 mins in presence of [gamma33P]ATP by scintillation counting method.
Sequence of TGF-beta receptor type-1 (Homo sapiens), P36897 [T204D] (P36897 whole entry T204D): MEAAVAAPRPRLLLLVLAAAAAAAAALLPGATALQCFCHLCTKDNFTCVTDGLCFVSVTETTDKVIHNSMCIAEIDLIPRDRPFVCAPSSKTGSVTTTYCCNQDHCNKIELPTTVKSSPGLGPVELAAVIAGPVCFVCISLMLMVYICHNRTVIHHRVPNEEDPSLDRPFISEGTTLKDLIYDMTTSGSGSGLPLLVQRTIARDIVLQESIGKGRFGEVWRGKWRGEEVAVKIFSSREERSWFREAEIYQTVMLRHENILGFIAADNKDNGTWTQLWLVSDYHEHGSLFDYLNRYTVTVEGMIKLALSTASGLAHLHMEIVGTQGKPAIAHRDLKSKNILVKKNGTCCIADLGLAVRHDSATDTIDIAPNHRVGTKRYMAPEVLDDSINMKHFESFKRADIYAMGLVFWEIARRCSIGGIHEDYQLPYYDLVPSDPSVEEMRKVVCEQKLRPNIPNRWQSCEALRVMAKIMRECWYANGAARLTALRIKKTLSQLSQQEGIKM
For data set [17], the target named is Mitogen-activated protein kinase 11 (Homo sapiens) (UniProt Q15759). Put plainly: Inhibition of recombinant full-length human SAPK2b at 10 uM using myelin basic protein as substrate measured after 40 mins in presence of [gamma33P]ATP by scintillation counting method.
Data set [18] deals with Insulin receptor-related protein (Homo sapiens) (UniProt P14616). In words: Inhibition of recombinant human IRR (943 to 1266 residues) at 10 uM using myelin basic protein as substrate measured after 40 mins in presence of [gamma33P]ATP by scintillation counting method.
Data set [19] has as its target Activin receptor type-1 (Homo sapiens) (UniProt Q04771). Put plainly: Inhibition of recombinant human ALK2 (142 to end residues) at 10 uM using casein as substrate measured after 40 mins in presence of [gamma33P]ATP by scintillation counting method.
Data set [20] addresses Tyrosine-protein kinase FRK (Homo sapiens) (UniProt P42685). Put plainly: Inhibition of human PTK5 (218 to end residues) using GGEEEEYFELVKKKK as substrate measured after 40 mins in presence of [gamma33P]ATP by scintillation counting method. The essentials:
as §2

The target in data set [21] is Phosphorylase b kinase gamma catalytic chain, skeletal muscle/heart isoform (Homo sapiens) (UniProt Q16816). In words: Inhibition of recombinant full-length human PhKgamma1 at 10 uM using KKLNRTLSFAEPG as substrate measured after 120 mins in presence of [gamma33P]ATP by scintillation counting method.
In data set [22] the test system is Calcium/calmodulin-dependent protein kinase kinase 2 (Homo sapiens), Q96RR4 [T85S]. Put plainly: Inhibition of recombinant full-length human CAMKk2 T85S mutant at 10 uM using calmodulin as substrate measured after 40 mins in presence of [gamma33P]ATP by scintillation counting method.
For data set [23], the system named is Angiopoietin-1 receptor (Homo sapiens), Q02763 [Q939H,Q940H,Y897S]. In words: Inhibition of human Tie2 Q939H/Q940H/Y897S mutant (771 to end residues) using EFPIYDFLPAKKK as substrate measured after 40 mins in presence of [gamma33P]ATP by scintillation counting method.

Molecules are shown by their SMILES. The source made the active and inactive calls. No cut-off for these calls is given here.

Sequence of Dual specificity protein kinase CLK4 (Homo sapiens) (Q9HAZ1 whole entry, looked up): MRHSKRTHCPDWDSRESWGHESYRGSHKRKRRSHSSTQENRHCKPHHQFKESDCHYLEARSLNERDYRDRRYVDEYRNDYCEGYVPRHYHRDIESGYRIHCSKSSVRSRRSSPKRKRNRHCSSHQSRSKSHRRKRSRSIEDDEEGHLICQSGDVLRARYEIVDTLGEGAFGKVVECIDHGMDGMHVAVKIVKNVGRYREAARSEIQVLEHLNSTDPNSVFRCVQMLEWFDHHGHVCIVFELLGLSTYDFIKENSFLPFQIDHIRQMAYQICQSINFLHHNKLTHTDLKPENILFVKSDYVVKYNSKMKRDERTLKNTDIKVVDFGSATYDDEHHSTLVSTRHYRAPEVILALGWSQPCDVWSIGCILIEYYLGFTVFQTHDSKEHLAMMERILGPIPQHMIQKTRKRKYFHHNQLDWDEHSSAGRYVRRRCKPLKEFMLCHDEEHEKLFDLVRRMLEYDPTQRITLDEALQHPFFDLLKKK
Sequence of Serine/threonine-protein kinase Nek3 (Homo sapiens) (P51956 whole entry): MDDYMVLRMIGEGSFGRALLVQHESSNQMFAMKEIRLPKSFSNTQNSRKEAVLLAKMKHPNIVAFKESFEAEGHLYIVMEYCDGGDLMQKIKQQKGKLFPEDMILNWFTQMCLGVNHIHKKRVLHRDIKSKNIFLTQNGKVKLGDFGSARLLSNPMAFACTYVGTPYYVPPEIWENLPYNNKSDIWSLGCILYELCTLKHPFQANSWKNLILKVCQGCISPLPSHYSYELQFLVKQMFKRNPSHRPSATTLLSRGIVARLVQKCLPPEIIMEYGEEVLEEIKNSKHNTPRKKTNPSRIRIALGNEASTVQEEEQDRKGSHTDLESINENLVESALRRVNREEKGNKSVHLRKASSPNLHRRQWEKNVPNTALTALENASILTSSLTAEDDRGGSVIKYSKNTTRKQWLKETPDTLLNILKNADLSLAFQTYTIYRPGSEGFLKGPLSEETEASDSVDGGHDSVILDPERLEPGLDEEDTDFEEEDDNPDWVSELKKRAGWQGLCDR
Sequence of Calcium/calmodulin-dependent protein kinase type 1 (Homo sapiens) (Q14012 whole entry, looked up): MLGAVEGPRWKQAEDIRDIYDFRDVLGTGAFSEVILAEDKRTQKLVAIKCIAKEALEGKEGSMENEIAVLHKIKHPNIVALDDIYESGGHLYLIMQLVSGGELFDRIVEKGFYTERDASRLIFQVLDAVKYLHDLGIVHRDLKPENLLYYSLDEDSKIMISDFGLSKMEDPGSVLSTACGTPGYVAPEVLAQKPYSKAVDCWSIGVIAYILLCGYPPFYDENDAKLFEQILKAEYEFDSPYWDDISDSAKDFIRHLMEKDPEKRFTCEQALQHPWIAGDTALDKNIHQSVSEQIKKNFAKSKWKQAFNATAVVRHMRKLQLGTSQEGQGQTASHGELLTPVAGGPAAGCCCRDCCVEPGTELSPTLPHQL
Sequence of Activin receptor type-1 (Homo sapiens) (Q04771 whole entry): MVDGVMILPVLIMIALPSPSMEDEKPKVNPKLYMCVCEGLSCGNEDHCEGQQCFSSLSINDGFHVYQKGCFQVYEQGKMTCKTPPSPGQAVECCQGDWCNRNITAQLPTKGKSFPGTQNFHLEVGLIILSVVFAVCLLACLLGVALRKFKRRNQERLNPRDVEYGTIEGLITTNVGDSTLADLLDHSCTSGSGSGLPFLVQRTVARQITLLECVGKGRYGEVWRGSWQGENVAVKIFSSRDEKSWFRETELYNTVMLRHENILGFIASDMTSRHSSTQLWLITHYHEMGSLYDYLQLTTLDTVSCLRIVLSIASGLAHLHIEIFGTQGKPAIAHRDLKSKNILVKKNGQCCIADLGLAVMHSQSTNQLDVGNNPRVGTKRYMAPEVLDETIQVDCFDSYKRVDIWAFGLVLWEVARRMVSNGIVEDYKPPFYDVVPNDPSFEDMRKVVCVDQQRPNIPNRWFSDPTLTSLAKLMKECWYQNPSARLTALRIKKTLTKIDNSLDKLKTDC

`CN1C[C@H](Nc2nc3cc[nH]c3c(=O)n2C)C[C@H](c2ccc3c(c2)OCCO3)C1` showed an AUC(0-t) in data set [1] of 2480 ng·h/mL. The inhibition entry in [2], in data set [4], in data set [5], in data set [6], in data set [7] and in [8] was “inactive” each time. For the same molecule, the inhibition entry (in [9]; in the data set filed under Homo sapiens; in data set [10]; in [11]; in data set [12]; in [13]) was “inactive” in each case. In addition, the inhibition entry in [14], in [15], in data set [16], in data set [17], in data set [18] and in [19] was “inactive” each time. Also, the inhibition result in data set [20], in data set [21], in [22] and in [23] was “inactive” throughout. The AUC(0-inf) in data set [3] was 2490 ng·h/mL.

Broadly, the AUC(0-t) is the area under the concentration-time curve up to a stated or last time point. Low values mean low exposure, high ones high exposure. A word on the AUC(0-inf): it is the area under the concentration-time curve extrapolated to infinity. Lower therefore signals low exposure.

For the origin of these results see ChEMBL document CHEMBL4350961, “Discovery of Pyrrolo[3,2- d]pyrimidin-4-one Derivatives as a New Class of Potent and Cell-Active Inhibitors of P300/CBP-Associated Factor Bromodomain” (J Med Chem, 2019).
